The source made the active and inactive calls. No cut-off for these calls is given here.
Legend:
Mus musculus [1] = assay: Antipsychotic activity in albino lyka mouse assessed as reversal of apomorphine-induced stereotypy at 2 to 7.5 mg/kg, ip administered 10 mins prior to apomorphine challenge measured 10 to 30 mins post challenge; assay type: functional, organism-based
Outline: (§1)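 Mice (same animals as the climbing test) dosed ip with test agent, saline vehicle or clozapine; apomorphine 2.5 mg/kg given 10 min later. Each mouse was placed in an inverted 500 ml beaker for 60 s at 10, 15, 20, 25 and 30 min post-apomorphine. Scored 1 (rearing, sniffing, grooming) or 2 (licking, biting). Three doses per compound, chosen by initial titration.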

Mus musculus [2] = assay: Antipsychotic activity in ip dosed albino lyka mouse assessed as reversal of apomorphine-induced mesh climbing response administered 10 mins prior to apomorphine challenge measured 10 to 30 mins post challenge; assay type: functional
Outline: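 Test agent, saline or clozapine given ip; apomorphine 2.5 mg/kg ip 10 min later. Mice were placed in a mesh cage for 60 s at 10, 15, 20, 25 and 30 min post-apomorphine, with a naive baseline recorded first. Climbing scored 1 (one to three paws on mesh) or 2 (all four paws). Mean score per group.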

Mus musculus [3] = assay: Antipsychotic activity in albino lyka mouse assessed as reversal of apomorphine-induced stereotypy at 2.5 to 7.5 mg/kg, ip administered 10 mins prior to apomorphine challenge measured 10 to 30 mins post challenge; assay type: functional, organism-based; outline: as §1
Mus musculus [4] = assay: Antipsychotic activity in albino lyka mouse assessed as reversal of apomorphine-induced stereotypy at 2.5 to 5 mg/kg, ip administered 10 mins prior to apomorphine challenge measured 10 to 30 mins post challenge; assay type: functional, organism-based
Outline: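 Mice given test compound, vehicle or clozapine i.p., then apomorphine 2.5 mg/kg i.p. 10 min later. Each mouse placed in an inverted 500 ml beaker for 60 s at 10, 15, 20, 25 and 30 min after apomorphine. Scored 1 (rearing, sniffing, grooming) or 2 (licking, biting), reported as mean score. Same mice as mesh-climbing test. Three dose levels, chosen by initial titration.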

Mus musculus [5] = assay: Antipsychotic activity in albino lyka mouse assessed as reversal of apomorphine-induced stereotypy at 5 to 10 mg/kg, ip administered 10 mins prior to apomorphine challenge measured 10 to 30 mins post challenge; assay type: functional, organism-based; outline: as §1

Row | Compound | Activity (Mus musculus [1]) | ED50 (Mus musculus [2]) [mg/kg] | Activity (Mus musculus [3]) | Activity (Mus musculus [4]) | Activity (Mus musculus [5])
1 | Clc1ccc(NCCCOc2ccc(-c3cc4ccccc4[nH]3)cc2)cc1 | inactive | 1.8 |  |  | 
2 | Clc1ccccc1NCCCOc1ccc(-c2cc3ccccc3[nH]2)cc1 | inactive | 1.6 |  |  | 
3 | COc1ccccc1NCCCOc1ccc(-c2cc3ccccc3[nH]2)cc1 |  | 1.7 | Active |  | 
4 | CN1CCN(C2=Nc3cc(Cl)ccc3Nc3ccccc32)CC1 [CLOZAPINE] |  | 3.07 |  | inactive | 
5 | Clc1ccccc1NCCCOc1ccccc1-c1cc2ccccc2[nH]1 |  | 6.23 |  |  | inactive
6 | COc1ccc(NCCCOc2ccc(-c3cc4ccccc4[nH]3)cc2)cc1 |  | 1.9 | Active |  | 
7 | Clc1ccc(NCCCOc2ccccc2-c2cc3ccccc3[nH]2)cc1 |  | 7.23 |  |  | inactive
